Assay outcomes: PubChem BioAssay, several laboratories
Compounds with a hit are over-represented: about 3.2% of the library has one in this group of screens.
Pemphigus Ab inh = inhibitors of pemphigus antibody binding to human desmoglein-3; P32926; DSG3-coupled beads, scFv-anti-DSG3-GFP binding, flow cytometry; active compounds read low; binding (percent of control), % at 10 µM; 310,000 tested, 0.48% active; AID 588358;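 active = binding more than 3 SD below its plate's average and above zero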;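 note: hits lower antibody fragment binding to DSG3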
UBC13 inh = human UBC13 polyubiquitination inhibition; P61088; UBC13 polyubiquitin chain formation, TR-FRET; inhibition, % at 20 µM; 330,000 tested, 0.47% active; AID 485273; in the data active = inhibition above about 45%, passing the limit was not always enough
MEKK3 PB1 HTS = MEKK3-MEK5 PB1 interaction, increase or decrease; Q99759; bead-based flow cytometry, Alexa488-MEK5 binding to MEKK3; actives lie on both sides; 0 = blocked by unlabeled MEK5, 100 = vehicle; binding response (% of control), % at 10 µM; 290,000 tested, 1.4% active;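 active = binding response more than 3 SD above or below the average of its plate-row segment, actives on both sides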;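 note: Alexa488 bead fluorescence after subtracting the streptavidin-only scavenger bead signal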
Target sequence (Q99759 whole entry, looked up): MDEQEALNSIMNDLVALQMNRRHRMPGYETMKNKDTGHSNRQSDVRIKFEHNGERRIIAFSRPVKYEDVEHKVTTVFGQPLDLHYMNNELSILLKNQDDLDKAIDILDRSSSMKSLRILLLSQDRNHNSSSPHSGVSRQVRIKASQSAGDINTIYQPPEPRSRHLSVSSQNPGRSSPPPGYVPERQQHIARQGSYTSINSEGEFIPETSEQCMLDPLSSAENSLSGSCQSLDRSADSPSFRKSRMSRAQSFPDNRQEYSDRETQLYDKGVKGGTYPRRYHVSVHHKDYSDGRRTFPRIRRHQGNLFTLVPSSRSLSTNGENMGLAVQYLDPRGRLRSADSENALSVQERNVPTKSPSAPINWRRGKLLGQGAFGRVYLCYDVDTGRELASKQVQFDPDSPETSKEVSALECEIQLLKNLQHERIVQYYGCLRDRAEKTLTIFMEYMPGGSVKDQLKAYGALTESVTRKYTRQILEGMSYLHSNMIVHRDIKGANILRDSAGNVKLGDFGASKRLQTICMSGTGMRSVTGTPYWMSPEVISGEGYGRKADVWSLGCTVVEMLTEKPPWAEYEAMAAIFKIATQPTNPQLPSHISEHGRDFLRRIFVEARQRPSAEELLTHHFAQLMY
MEKK2wt PB1 HTS = raises or lowers MEK5 binding to wildtype human MEKK2 PB1 domain | AID 1531 | bead flow cytometry, Alexa488-MEK5 binding to MEKK2 WT; actives lie on both sides | 290,000 tested, 1.1% active | binding response (% of control), % at 10 µM; in the data active = binding response below about 67% or above about 130%
Apaf-1 inh = human Apaf-1 inhibition; reconstituted apoptosome caspase-3 activity, DEVD-Rh110 fluorescence; 330,000 tested, 0.71% active; inhibition, % at 20 µM; O14727; active = inhibition of at least 40% at 20 µM;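 note: plate controls were DMSO wells for no effect and DEVD-CHO caspase inhibitor wells for full effect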
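System: Apoptosome proteins | Medium: Hepes pH 7.5 with detergent and BSA | Also added: Cytochrome c trigger plus (Z-DEVD)2-Rh110 caspase-3 substrate | Incubation: 30 min compound preincubation, 50 min activation, room temperature | Detection: Rhodamine 110 fluorescence at Ex 480/Em 540 nm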
MEKK2 mut-MEK5 = signal of MEK5 binding to mutant human MEKK2 PB1 domain; bead flow cytometry, Alexa488-MEK5 binding to MEKK2 mutant; percent response, % at 10 µM; 290,000 tested, 0.35% active; in the data active = percent response above about 24%, passing the limit was not always enough
MEKK2wt confirm = raises or lowers MEK5 binding to wildtype human MEKK2, retest. shares compounds with MEKK3 PB1 HTS. bead flow cytometry, Alexa488-MEK5 binding to MEKK2 WT; actives lie on both sides. binding response (% of control), % at 10 µM. 5,900 tested, 2.4% active. AID 1892; in the data active = binding response below about 16% or above about 210%; inactive = in between
MEKK2mut-MEK5 = signal of MEK5 binding to mutant human MEKK2, retest; percent response, % at 10 µM; 5,900 tested, 2% active; shares compounds with MEKK3 PB1 HTS; bead flow cytometry, Alexa488-MEK5 binding to MEKK2 mutant; in the data active = percent response mostly above about 71%, no sharp cut-off; inactive = mostly below about 38%;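 note: higher means compound restores mutant binding toward wildtype level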
MEKK3 confirm = MEKK3-MEK5 PB1 inhibition, single concentration confirmation | shares compounds with MEKK3 PB1 HTS | bead flow cytometry, Alexa488-MEK5 binding to MEKK3; active compounds read low | binding response (% of control), % at 10 µM | 5,900 tested, 1.8% active | AID 1894;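 active = binding response below 72% of control, or above a set upper limit, though filed actives all read lower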;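 note: 100% = DMSO only wells and 0% = binding blocked by excess unlabeled MEK5; lower values mean stronger disruption of MEK5 binding to MEKK3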
The depositor's hits bear a star; · = not tested or not shown; ! = a repeat was not active; [ ] = dose if it differs, or a comment.

SMILES	Pemphigus Ab inh	UBC13 inh	MEKK3 PB1 HTS	MEKK2wt PB1 HTS	Apaf-1 inh	MEKK2 mut-MEK5	MEKK2wt confirm	MEKK2mut-MEK5	MEKK3 confirm
CCOc1ccc(CC(=O)N/N=C/c2sccc2C)cc1	105.8	-2.4	102.0	104.0	15.9	2.0	·	·	·
CN(C)CCCN(C(=O)c1ccc(S(=O)(=O)N2CCCCCC2)cc1)c1nc2c(F)cc(F)cc2s1	110.7	18.1	·	·	9.8	·	·	·	·
CCN(CC)CCN(C(=O)c1ccc2c(c1)CCCC2)c1nc2ccc(F)cc2s1	104.2	2.7	108.0	154.0*	-3.2	8.0	136.0	10.0	105.0
NS(=O)(=O)OCc1ccc(C(F)(F)F)cc1	97.1	5.1	98.0	99.0	-7.1	-8.0	·	·	·
CCOc1cc(N2CCOCC2)c(OCC)cc1NC(=O)c1ccc(OCc2c(C)noc2C)c(OC)c1	96.8	-8.7	131.0*	105.0	5.7	1.0	104.0	6.0	102.0
O=C(OCCc1cc2ccccc2c(=O)o1)c1cccc(Br)c1	100.4	3.5	·	·	20.0	·	·	·	·
COC(=O)CCC(=O)Nc1ccc(C)cc1OC(=O)CCC(=O)OC	107.7	-2.6	114.0	115.0	4.3	28.0*	96.0	-4.0	101.0
Cc1ccc(S(=O)(=O)NCCCCCC(=O)N(C)C)cc1	102.7	-3.5	71.0*[inhibitor]	77.0	5.7	-11.0	105.0	6.0	106.0
Cc1nccn1-c1c2c(c(C#N)c3nc4ccccc4n13)CCCC2	104.7	·	·	·	·	·	·	·	·
COc1cc(/C=C/C(=O)O)cc(S(=O)(=O)Nc2ccccc2C(=O)NCc2ccco2)c1OC	91.3	-5.9	·	·	-3.0	·	·	·	·
CCn1cc(C=C2C(=O)c3ccccc3C2=O)c2ccccc21	106.2	·	68.0	33.0*[inhibitor]	·	-4.0	39.0	-26.0	84.0
CCN(CC)C(=O)C1=C(C)N(CCCOC)C(=O)C(CC(=O)NCc2ccco2)C1 (stereo not drawn)	109.9	·	·	·	·	·	·	·	·
c1ccc(-n2ncc3c(NCCN4CCCCC4)ncnc32)cc1	100.8	-6.8	104.0	113.0	4.8	25.0*	122.0	11.0	104.0
O=c1[nH]c(/C=C/c2cccc([N+](=O)[O-])c2)c([N+](=O)[O-])c(=O)[nH]1	95.1	-3.8	99.0	101.0	8.7	1.0	·	·	·
CC(=O)Nc1cc[n+](C(C)C(=O)c2ccc(Cl)cc2)cc1 (stereo not drawn)	105.2	-1.6	41.0*[inhibitor]	54.0	-6.9	-14.0	103.0	0.0	100.0
COc1ccccc1NC(=O)C(=O)N/N=C/c1ccc([N+](=O)[O-])s1	95.2	·	63.0*[inhibitor]	60.0*[inhibitor]	·	-21.0	120.0	10.0	103.0
O=C(COc1ccc(F)cc1)c1ccc2c(c1)CCCC2	96.7	-0.6	109.0	100.0	13.2	9.0	·	·	·
COc1cccc(CNS(=O)(=O)c2ccc(S(=O)(=O)N3CCCC3)cc2)c1	101.7	0.6	112.0	601.0*	1.1	454.0*	102.0	1.0	104.0
CC(=O)Nc1cccc(C(=O)Oc2cccc(C)c2)c1O	100.1	5.7	9.0*[inhibitor]	16.0*[inhibitor]	4.6	-29.0	110.0	1.0	105.0
Fc1cnc(Cl)nc1NC1CCCCC1	100.9	9.8	98.0	100.0	1.0	5.0	·	·	·
Cc1ccc(C2=NNC(=O)C(c3c[nH]c4ccccc34)C2)cc1 (stereo not drawn)	100.7	10.7	128.0*	116.0	12.3	-1.0	106.0	2.0	102.0
CCCOc1ccc(-c2nn(-c3ccccc3)cc2/C=C2\SC(N)=NC2=O)cc1C	113.1	-0.6	129.0*	96.0	-0.3	-2.0	94.0	-1.0	104.0
CC(=O)c1ccccc1NC(=O)c1cc(S(=O)(=O)N2CCOCC2)ccc1N1CCCC1	106.0	15.4	·	·	2.7	·	·	·	·
